This is an account of results in ChEMBL document CHEMBL2046393, “Enantiomeric derivatives of tokinolide B: absolute configuration and biological properties” (J Nat Prod, 2012).

Holding throughout (type): functional, cell-based
Test [1] deals with SK-LU-1. Kind of test: Cytotoxicity against human SKLU1 cells assessed as growth inhibition after 48 hrs by SRB assay. Conditions: SK-LU-1, 48 h. Put shortly: (§1)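 Cell lines from NCI, grown in RPMI-1640 with 10% FBS and antibiotics at 37 °C, 5% CO2. Seeding: HCT-15 10 × 10^4 cell/well, K562 5 × 10^4 cell/mL, SKLU-1 7500 cell/mL. After 24 h, compound added for 48 h. Cells fixed in cold TCA (60 min, 4 °C), stained with 0.4% SRB, dye extracted in Tris base, OD read at 515 nm. IC50 from linear regression; means ± SEM, three replicates.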
On the technique in general: Sulforhodamine B stains cellular protein and so reports cell mass.

In test [2] the test system is HCT-15. The test is described as follows: Cytotoxicity against human HCT15 cells assessed as growth inhibition after 48 hrs by SRB assay. The note with it: HCT-15, 48 h. In outline: as §1
The subject of test [3] is K562. The test is described as follows: Cytotoxicity against human K562 cells assessed as growth inhibition after 48 hrs by SRB assay. Conditions: K562, 48 h. In outline: as §1

One may read the IC50 as the point on the concentration scale where inhibition reaches its midpoint. Regarding `CCCC[C@@]12O[C@]34CCCC=C3C(=O)O[C@@]43[C@H](CCC)[C@@H]4C=C(C(=O)N1[C@@H](C)c1ccccc1)[C@]32CC4`, the results for the IC50 in test [1], in test [2] and in test [3] were 4.9 µM, 7.5 µM and 13.9 µM, respectively.
For `CCCC[C@@]12O[C@]34CCCC=C3C(=O)O[C@@]43[C@H](CCC)[C@H]4C=C(C(=O)N1[C@H](C)c1ccccc1)[C@]32CC4` the same measures were 5.9 µM, 8.5 µM and 21.7 µM.
The matching figures for `C=C1C(=O)O[C@@H]2C[C@@H](C)[C@@H]3C=CC(=O)[C@@]3(C)[C@@H](O)[C@H]12` [HELENALIN]: 0.21 µM, 0.29 µM and 0.28 µM.
The matching figures for `CCC/C=C1\OC(=O)C2=C[C@H]3CCC21[C@]1(OC(=O)C2=C1CCC=C2)[C@@H]3CCC` (mixture of isomers): 7.1 µM, 10.5 µM and 26.6 µM.
Turning to `CCCC[C@]12O[C@@]34CCCC=C3C(=O)O[C@]43[C@@H](CCC)[C@H]4C=C(C(=O)N1[C@@H](C)c1ccccc1)[C@@]32CC4`, the IC50 in test [1] amounted to 4.3 µM; in test [2], 5.2 µM; in test [3], 5.2 µM.
In the case of `CCCC[C@]12O[C@@]34CCCC=C3C(=O)O[C@]43[C@@H](CCC)[C@@H]4C=C(C(=O)N1[C@H](C)c1ccccc1)[C@@]32CC4`, the IC50 in test [1] was 4.1 µM; in test [2], 5.4 µM; in test [3], 5.7 µM.
`CCC/C=C1\OC(=O)C2=C1CC[C@H]1[C@@H]2[C@@]2(OC(=O)C3=C2CCC=C3)[C@H]1CCC` (racemic): the 50% inhibitory concentration (IC50) in test [1] turned out to be 13.2 µM; in test [2] it was 44.8 µM; in test [3], 46.1 µM.
